Measured values reported in ChEMBL document CHEMBL1124437, “Analogues of cisplatin derived from diaminodideoxytetritols. Synthesis and activity against the ADJ/PC6 plasmacytoma in mice” (J Med Chem, 1989).

Tests used:
Mus musculus [1] = assay: Compound was screened for antitumor activity against ADJ/PC6 tumor subcutaneously implanted into female intraperitoneal compound administration; format: functional, organism-based
Procedure, shortened: (§1)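 ADJ/PC6 plasmacytoma implanted subcutaneously in female Balb-C mice, with compound given by intraperitoneal injection. Four dose levels were tested (5, 25, 125 and 625 mg per kg), six mice per dose. LD50 is the 50% lethal dose, ED90 is the dose giving 90% tumor regression, and therapeutic index = LD50/ED90.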

[2] = Therapeutic index is the ratio of LD50 to ED90
Procedure, shortened: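 In female Balb-C mice bearing subcutaneous ADJ/PC6 tumor, dosed ip or po at 5, 25, 125 and 625 mg per kg (six animals per dose). Therapeutic index is the 50% lethal dose divided by the dose causing 90% tumor regression (LD50/ED90).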

Mus musculus [3] = assay: Antitumor activity against ADJ/PC6 tumor subcutaneously implanted into female intraperitoneal compound administration; format: functional, organism-based; procedure, shortened: as §1

Substance | TI [2] | also measured
cis-dichloro(cis-5,6-diamino-1,3-dioxepane)platinum (II) [listing 1 of 2 here] |  | LD50 (Mus musculus [1]): 41.5 mg/kg
CISPLATIN [listing 1 of 2 here] | 8.1 | 
CISPLATIN [listing 2 of 2 here] |  | LD50 (Mus musculus [3]): 13 mg/kg
cis-dichloro(cis-5,6-diamino-1,3-dioxepane)platinum (II) [listing 2 of 2 here] | 4.1 | 
